Measurements reported in ChEMBL document CHEMBL3259761, “Myrotheciumones: bicyclic cytotoxic lactones isolated from an endophytic fungus of Ajuga decumbens” (Bioorg Med Chem Lett, 2014).
The source made the active and inactive calls. No cut-off for these calls is given here.

Assays:
[1] = system: SMMC-7721; assay: Cytotoxicity against human SMMC7721 cells at 100 uM after 48 hrs by MTT assay; format: functional, cell-based
[2] = system: HepG2; assay: Cytotoxicity against human HepG2 cells at 100 uM after 48 hrs by MTT assay; format: functional, cell-based
[3] = system: MCF7; assay: Cytotoxicity against human MCF7 cells at 100 uM after 48 hrs by MTT assay; format: functional, cell-based
[4] = system: A549; assay: Cytotoxicity against human A549 cells at 100 uM after 48 hrs by MTT assay; format: functional, cell-based
[5] = system: MCF7; assay: Cytotoxicity against human MCF7 cells after 48 hrs by MTT assay; format: functional, cell-based; conditions: MCF7, 48 h
Method in brief: (§1)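 Cell lines: HepG2, A549 and MCF-7 from ATCC; SMMC-7721 hepatocellular carcinoma and QSG-7701 and HL-7702 normal human hepatocyte lines from the Type Culture Collection of the Chinese Academy of Sciences, Shanghai. Each line was exposed to compound and growth inhibition was scored; IC50 values reported as mean ± deviation.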

[6] = system: HepG2; assay: Induction of apoptosis in human HepG2 cells assessed as cytochrome c release from mitochondria at 4 uM after 12 hrs by immunofluorescence analysis relative to control; format: functional, cell-based
Method in brief: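 HepG2 cells were treated at 4 µM for 12 h, then assessed for cytochrome c release from mitochondria.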

[7] = system: SMMC-7721; assay: Cytotoxicity against human SMMC7721 cells after 48 hrs by MTT assay; format: functional, cell-based; conditions: SMMC-7721, 48 h; method in brief: as §1
[8] = Cytotoxicity against human QSG7701 cells after 48 hrs by MTT assay; format: cell-based; conditions: QSG7701, 48 h; method in brief: as §1
[9] = system: A549; assay: Cytotoxicity against human A549 cells after 48 hrs by MTT assay; format: functional, cell-based; conditions: A549, 48 h; method in brief: as §1
[10] = system: HepG2; assay: Induction of apoptosis in human HepG2 cells assessed as caspase 3 activity at 4 uM at 12 hrs by Ac-DEVD-pNA-based colorimetric assay relative to control; format: functional
Method in brief: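 HepG2 cells were treated at 4 µM for 0, 3, 6 and 12 h. Caspase-3 activity was measured colorimetrically as conversion of Ac-DEVD-pNA to p-nitroaniline, using a Biovision kit per the manufacturer's protocol. Activity was expressed as fold over control.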

[11] = system: HepG2; assay: Induction of apoptosis in human HepG2 cells assessed as PARP cleavage after 8 hrs by Western blotting; format: functional, cell-based
Method in brief: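 HepG2 cells were treated either at 5, 10 and 20 µM for 8 h, or at 4 µM for 0, 3, 6 or 12 h. PARP cleavage was then assessed.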

[12] = Cytotoxicity against human HL7702 cells after 48 hrs by MTT assay; format: cell-based; conditions: L02, 48 h; method in brief: as §1
[13] = system: HepG2; assay: Cytotoxicity against human HepG2 cells after 48 hrs by MTT assay; format: functional, cell-based; conditions: HepG2, 48 h; method in brief: as §1

Row | Structure (SMILES) | Activity [1] | Activity [2] | Activity [3] | Activity [4] | IC50 [5] [µM] | Activity [6] | IC50 [7] [µM] | IC50 [8] [µM] | IC50 [9] [µM] | fold change (FC) [10] | Activity [11] | IC50 [12] [µM] | IC50 [13] [µM]
1 | C[C@@H]1[C@@H]2C(=O)O[C@@H]2C[C@]1(C)O | inactive | inactive | inactive | inactive | – | – | – | – | – | – | – | – | –
2 | C[C@@H]1[C@@H]2CC(=O)O[C@@H]2C[C@]1(C)O | – | – | – | – | 7.56 | Active | 6.56 | 16.3 | 5.88 | 6 | Dose-dependent effect | 20.7 | 5.36
